# Source: PubChem BioAssay (several laboratories)
# Most compounds without a hit are left out; they make up all but 2.6% or so of the library.
# Rce1 inhib – blocks yeast Ras-converting enzyme; Q03530; yeast membranes, quenched prenylated peptide cleavage fluorescence; calls only; actives 0.27% (n = 290,000);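 active = fall in fluorescence gain of 50% or more versus controls, with final raw signal at or below 3038400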;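 note: plate controls were neutral control wells for no effect and wells lacking membranes for full effect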
# Target sequence (Q03530 whole entry, looked up): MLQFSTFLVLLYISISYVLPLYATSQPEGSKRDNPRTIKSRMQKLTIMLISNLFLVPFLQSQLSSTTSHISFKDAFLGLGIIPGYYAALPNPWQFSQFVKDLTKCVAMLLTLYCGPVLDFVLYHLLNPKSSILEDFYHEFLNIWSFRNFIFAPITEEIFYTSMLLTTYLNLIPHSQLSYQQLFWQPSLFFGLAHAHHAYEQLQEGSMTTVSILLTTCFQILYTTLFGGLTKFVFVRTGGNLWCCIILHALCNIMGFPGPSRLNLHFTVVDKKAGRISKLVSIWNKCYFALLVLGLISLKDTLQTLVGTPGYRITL
# TAAR1 agonist – human TAAR1 agonism. Q96RJ0. CHO RD-HGA16 TAAR1, Fluo-8 calcium fluorescence; vehicle wells 0%, saturating PEA agonist 100%. activation, % at 3 µM. actives 0.99% (n = 360,000). AID 624467;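 active = activation above the mean activation of all test compounds in the run plus 3 SD, cut at about 38% in these data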
# Target sequence (Q96RJ0 whole entry, looked up): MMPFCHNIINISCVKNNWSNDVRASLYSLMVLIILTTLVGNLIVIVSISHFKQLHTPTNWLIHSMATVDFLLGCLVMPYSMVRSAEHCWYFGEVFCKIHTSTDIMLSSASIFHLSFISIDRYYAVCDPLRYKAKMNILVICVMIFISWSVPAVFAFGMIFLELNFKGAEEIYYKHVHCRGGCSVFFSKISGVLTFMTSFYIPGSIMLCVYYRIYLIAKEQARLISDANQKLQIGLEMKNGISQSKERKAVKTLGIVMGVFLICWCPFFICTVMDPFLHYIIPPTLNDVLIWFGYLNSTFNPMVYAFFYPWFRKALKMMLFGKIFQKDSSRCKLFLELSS
#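 System: CHO-derived RD-HGA16 cells with stable Gα16 and human TAAR1 / Times: 17-24 h plating, Fluo-8 75 min 37 °C, 30 min RT / Technique: calcium-sensitive Fluo-8 signal, excitation 470-495, emission 515-575 nm / Measure: % activation relative to PEA EC100 response / Benchmarks: DMSO and PEA EC100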
# Platelet DG rel – modulates dense granule release in human platelets. human platelet-rich plasma, SFLLRN dense granule ATP release, luminescence. inhibition, %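 (compounds screened at 7.5 µM in platelet-rich plasma)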. actives 0.22% (n = 300,000);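 active = mean replicate score, as percent of positive control, at or above 50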
# VLA-4 inh – inhibition in a human VLA-4 binding assay. inhibition, % (about 7 µM as worked out from the volumes in the protocol). P13612. actives 0.2% (n = 330,000). AID 2557. VLA-4 expressing cells, ligand binding flow cytometry; in the data active = inhibition above about 50%
# TAAR1 antagonist – human TAAR1 antagonism | Q96RJ0 | CHO RD-HGA16 TAAR1, Fluo-8 calcium fluorescence, antagonist | inhibition, % at 3 µM | actives 1.5% (n = 360,000);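 active = inhibition above a per-plate cutoff, the mean inhibition of test compounds on that plate plus 3 SD, cut at about 49% in these data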;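 note: 0% = DMSO plus EC80 beta-PEA response and 100% = DMSO alone without agonist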
#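 Test system: CHO RD-HGA16 cells bearing hTAAR1 | Reagent: β-PEA, EC80 | Compound dosing: 3 µM, single point | Schedule: Dye loading 75 min at 37 °C, then 30 min room temperature | Signal: Calcium fluorescence with Fluo-8 | Evaluation: Percent inhibition of PEA-evoked calcium signal, max/basal emission ratio | Control set: DMSO-only wells and EC80 β-PEA-stimulated wells | Repeats: Singlicate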
# TAAR1 nonsel count – counter-screen for TAAR1 antagonists: nonselective antagonists; actives 77% (n = 2,400); shares compounds with TAAR1 antagonist; inhibition, % at 3 µM; counterscreen cell line, calcium fluorescence, antagonist mode; AID 651780; in the data active = inhibition above about 22%;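 note: CHO-Ga16 host cells stimulated with ATP at an EC80 level; 0% = agonist EC80 plus vehicle and 100% = vehicle without agonist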
# TAAR1 antag conf – confirmation of human TAAR1 antagonists; shares compounds with TAAR1 antagonist; TAAR1-expressing cells, fluorescence antagonist read-out; inhibition, % at 3 µM; actives 40% (n = 2,400); AID 651785; in the data active = inhibition above about 49%;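 note: CHO-Ga16 host cells challenged with agonist PEA near its EC80; 0% = agonist at EC80 plus vehicle and 100% = vehicle with no agonist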
# Ga16 ag counter – nonselective Ga16 agonist in TAAR1 antagonist counter-screen | Ga16-expressing cells, calcium fluorescence, agonist counterscreen | shares compounds with TAAR1 antagonist | activation, % at 3 µM | actives 18% (n = 2,400); in the data active = activation above about 12%;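 note: 0% = vehicle wells and 100% = saturating stimulus response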
# TAAR1 ag counter – TAAR1 agonism, antagonist counter-screen; actives 2% (n = 2,400); shares compounds with TAAR1 antagonist; hTAAR1 cell line, fluorescence activation, agonist mode; activation, % at 3 µM; AID 651955; in the data active = activation above about 37%;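 note: CHO cells stably expressing TAAR1 with calcium dye readout; 0% = DMSO vehicle and 100% = full agonist response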
# Active calls of the source: *; i = inactive; · = no result shown; + = active, no number; ! = not confirmed by another sample.
SMILES,Rce1 inhib,TAAR1 agonist,Platelet DG rel,VLA-4 inh,TAAR1 antagonist,TAAR1 nonsel count,TAAR1 antag conf,Ga16 ag counter,TAAR1 ag counter
CCN(C[C@H]1N[C@@](Cc2ccccc2)(C(=O)OC)[C@H]2C(=O)N(C)C(=O)[C@@H]12)S(=O)(=O)c1ccc(C(F)(F)F)cc1,·,13.7,·,21.4,74.8*,22.7*,45.6,8.0,9.0
COc1ccc(C(=O)/C(=C\c2ccco2)N2C=CC=CC2=C(C#N)C#N)cc1,i,·,-2.9,25.5,·,·,·,·,·
Cc1ccc2cccc(OCC(=O)Nc3cccc(S(=O)(=O)N4CCCC4)c3)c2n1,·,14.9,·,0.3,74.5*,33.6*,56.8*,9.4,7.1
CC(C)(C)N(Cc1ccccc1)C(=O)COC(=O)CSc1ccc([N+](=O)[O-])cc1,i,6.0,-0.3,4.1,66.8*,30.7*,27.2,6.5,4.8
N=c1c2c(ncn1Cc1ccco1)Oc1c(ccc3ccccc13)C2c1ccccc1 (stereo not drawn),i,0.2,7.5,29.7,57.6*,14.2,14.0,6.5,35.0
CO[C@@]1(NC(=O)C2SC(=C(C(N)=O)C(=O)O)S2)C(=O)N2C(C(=O)O)=C(CSc3nnnn3C)CS[C@@H]21 (stereo partly drawn),·,-0.7,·,10.5,-6.1,·,·,·,·
Cc1cccc(N2CCN(S(=O)(=O)c3ccc4[nH]c(=O)ccc4c3)CC2)c1C,i,10.9,-0.3,-13.2,60.5*,35.0*,37.9,10.6,9.8
Cc1ccccc1NC(=O)CN1CCN(C(=O)c2ccco2)CC1,i,1.8,-16.8,20.8,-8.1,·,·,·,·
Cc1ccc(SCC(=O)Nc2cccc(-c3nnc(-c4ccco4)o3)c2)cc1,i,11.8,23.2,-0.6,64.7*,37.7*,52.5*,9.8,7.9
Cc1ccc(-c2noc(CCC(=O)Nc3cccc(C(=O)NC4CC4)c3)n2)cc1,·,4.2,·,·,-2.7,·,·,·,·
CCOc1ccc(C(=O)CCC(=O)N2CCN(S(=O)(=O)c3cccc(F)c3)CC2)cc1,·,-0.7,·,1.9,69.9*,6.4,5.0,2.1,3.5
O=C(Nc1ccc(N2CCN(C(=O)c3ccccc3)CC2)cc1)c1ccc2c(c1)OCCO2,i,8.3,13.3,2.5,11.9,·,·,·,·
COc1cccc(CNC(=O)C(NS(=O)(=O)c2ccc3c(c2)CCN3C(C)=O)C(C)C)c1 (stereo not drawn),i,8.6,1.5,-3.4,-19.9,·,·,·,·
Cc1cc(-c2nc3cccnc3s2)ccc1NS(=O)(=O)c1cccs1,i,0.2,0.9,-7.0,63.3*,16.5,33.9,3.1,0.2
COc1ccccc1/C=C/C(=O)NC(=S)NCC1CCCO1 (stereo not drawn),i,6.1,1.3,1.9,74.1*,27.0*,52.0*,4.8,6.7
COc1cc2ccc(C(C)=NNC(N)=S)cc2cc1OC,·,2.0,·,·,-12.4,·,·,·,·
CCOC1=C2[C@H](c3ccccc3F)N(S(=O)(=O)c3ccc(C)cc3)C[C@H]2n2c(=O)n(-c3ccccc3)c(=O)n2C1,·,2.9,·,·,-24.7,·,·,·,·
C[C@@H]1CN([C@@H](C)CO)C(=O)CCCn2nncc2CO[C@H]1CN(C)S(=O)(=O)c1ccc2ccccc2c1,·,0.7,·,·,-16.2,·,·,·,·
COc1ccc(O)c(/C=N/NC(=O)c2c(C)nnn2-c2nonc2N)c1,i,0.3,0.4,-2.0,-5.8,·,·,·,·
Cc1c(C(=O)N2CCOCC2)oc2ccc(S(=O)(=O)N3CCCC3)cc12,i,10.1,-0.6,5.5,2.1,·,·,·,·
CCCOc1ccccc1C1C(C(=O)OC)=CN(C(C)C)C=C1C(=O)OC,i,0.3,4.0,4.7,6.5,·,·,·,·
CCN=c1sc(C(=O)NCCc2ccccc2)cc(=O)n1CC,i,26.1,0.5,-7.0,54.9*,30.7*,52.5*,11.2,25.0
CN(Cc1ccc(F)cc1)C(=O)c1cccc(OCc2ccccc2)c1,i,-4.1,-6.6,-6.8,-17.9,·,·,·,·
CC(C)(C)OC(=O)NCCCCCNC(=O)c1[nH]cnc1C(=O)Nc1ccccc1,·,13.4,·,6.0,57.3*,18.6,31.4,5.6,9.6
Clc1cccc(-c2nnc(SCc3nc4ccccc4[nH]3)n2Cc2ccco2)c1,i,14.1,-1.8,10.0,7.1,·,·,·,·
SMILES,Rce1 inhib,TAAR1 agonist,Platelet DG rel,VLA-4 inh,TAAR1 antagonist,TAAR1 nonsel count,TAAR1 antag conf,Ga16 ag counter,TAAR1 ag counter
O=C(CN1c2cccc3cccc(c23)S1(=O)=O)Nc1ccc(F)c(F)c1F,·,2.2,·,-2.2,103.5*,9.2,11.7,3.8,4.9
Cc1ccccc1CN1C(=O)[C@H]2Cc3c([nH]c4ccccc34)C(C)(C)N2C1=O,i,15.2,-0.3,5.9,62.5*,22.8*,35.5,5.7,5.7
O=C(c1ccc(N2CN(C(=O)c3ccco3)c3nc4ccccc4nc32)cc1)N1CCOCC1,i,26.2,-0.3,5.6,53.5*,21.1,42.8,9.7,9.0
CC(C)(C)N1NC(=O)Nc2ccccc2C1=O,i,7.2,3.0,-3.3,0.9,·,·,·,·
CCC(C)Sc1cc(-c2nc3ccccn3c2NC2CCCCC2)ccc1OC (stereo not drawn),+,3.9,-1.9,-21.2,78.5*,42.1*,63.1*,8.2,13.0
COc1ccc(S(=O)(=O)Nc2c(NC3CCCCC3)c3ccccc3oc2=O)cc1OC,i,13.1,4.7,-6.7,50.8*,12.4,32.2,8.4,12.8
O=C(COC(=O)c1cccc(S(=O)(=O)NCc2ccccc2)c1)c1ccc2c(c1)OCCO2,i,30.0,-0.6,10.3,62.7*,34.5*,48.6*,8.6,6.6
O=C(NCCn1cc(SCc2ccc(F)cc2)c2ccccc21)c1c(F)cccc1F,i,1.3,-1.8,26.4,73.5*,30.8*,47.9,6.5,5.7
COCCN1Cc2cc(C(=O)OC)c3c(c2C1=O)c1cc(OC)ccc1n3S(C)(=O)=O,·,0.1,·,·,-7.5,·,·,·,·
O=C(Cc1n[nH]c(=O)c2ccccc12)OCC(=O)N(Cc1ccccc1)Cc1ccccc1,i,3.9,0.6,-1.2,57.3*,20.9,38.5,4.2,2.9
CC1(C(=O)OCC(=O)Nc2nc(-c3ccc(F)c(F)c3)cs2)CC1(Cl)Cl (stereo not drawn),i,4.4,-11.7,5.4,87.8*,48.8*,76.0*,8.9,3.2
CC(CCc1ccccc1)NC(=O)C(C)OC(=O)c1ccco1 (stereo not drawn),i,2.2,-10.5,4.2,-20.4,·,·,·,·
CNC(=O)c1ccc2cc(OC)c(OC)cc2c1,·,0.9,·,·,-9.6,·,·,·,·
CC(C)N(C)c1ncnc2c1ncn2[C@H]1CN(Cc2ccc3c(c2)OCO3)C[C@@H](CO)O1,·,0.5,·,·,6.3,·,·,·,·
